# In publication PMC3697071 (Natural product communications, 2010):
# Assays:
# [1] = tested on: Candida albicans ATCC 90028; assay: Antimicrobial assay; format: cell-based; settings: for IC50: Candida albicans, ATCC90028, read-out: C. albicans IC50; for C. albicans IC50: first value of IC50/MIC
# [2] = tested on: Cryptococcus neoformans ATCC 90113; assay: Antimicrobial assay; format: cell-based; settings: for MIC / IC50: Cryptococcus neoformans; for MIC: ATCC90113, read-out: C. neoformans MIC; for IC50: ATCC90113, read-out: C. neoformans IC50; for C. neoformans MIC: second value of IC50/MIC; for C. neoformans IC50: first value of IC50/MIC
# [3] = tested on: Leishmania donovani promastigotes; assay: Antileishmanial assay; format: cell-based; settings: 72 h; for IC50 / IC90: Leishmania donovani; for IC50: read-out: L. donovani IC50; for IC90: read-out: L. donovani IC90; for L. donovani IC50 / L. donovani IC90: promastigotes
# [4] = tested on: Aspergillus fumigatus ATCC 90906; assay: Antimicrobial assay; format: cell-based; settings: for IC50: Aspergillus fumigatus, ATCC90906, read-out: A. fumigatus IC50; for A. fumigatus MIC: second value of IC50/MIC; for A. fumigatus IC50: first value of IC50/MIC
# [5] = tested on: Plasmodium falciparum; assay: Antimalarial/parasite LDH assay, strains not distinguished in text; format: cell-based; settings: for IC50: Plasmodium falciparum, read-out: antiplasmodial IC50; for antimalarial activity against Plasmodium falciparum: result in words
# Outline: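 Colorimetric assay of parasite lactate dehydrogenase (pLDH) activity in P. falciparum cultures, run in 96-well format on two strains: Sierra Leone D6 (chloroquine-sensitive) and Indochina W2 (chloroquine-resistant). DMSO served as vehicle control, with artemisinin and chloroquine as drug controls.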
# [6] = tested on: P. falciparum W2 (chloroquine-resistant, Indochina); assay: Antimalarial/parasite LDH assay, W2 clone; format: cell-based, Plasmodium falciparum; settings: for IC50: Plasmodium falciparum, W2, read-out: P. falciparum W2 IC50; for P. falciparum W2 IC50: chloroquine-resistant clone W2
# [7] = tested on: P. falciparum D6 (chloroquine-sensitive, Sierra Leone); assay: Antimalarial/parasite LDH assay, D6 clone; format: cell-based, Plasmodium falciparum; settings: for IC50: Plasmodium falciparum, D6, read-out: P. falciparum D6 IC50; for P. falciparum D6 IC50: chloroquine-sensitive clone D6
# [8] = tested on: Escherichia coli ATCC 35218; assay: Antimicrobial assay; format: cell-based; settings: for IC50: ATCC35218, read-out: E. coli IC50; for E. coli IC50: first value of IC50/MIC
# Outline: (§1)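 Modified CLSI broth susceptibility method. Ciprofloxacin drug control in each assay. […] MIC is the lowest test concentration allowing no detectable growth.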
# [9] = tested on: Mycobacterium intracellulare ATCC 23068; assay: Antimicrobial assay; format: cell-based; settings: for IC50: ATCC23068, read-out: M. intracellulare IC50; for M. intracellulare MIC: second value of IC50/MIC; for M. intracellulare IC50: first value of IC50/MIC
# Outline: as §1
# [10] = tested on: methicillin-resistant S. aureus ATCC 43300 (MRS); assay: Antimicrobial assay; format: cell-based, Staphylococcus aureus; settings: for IC50 / MIC: Staphylococcus aureus; for IC50: ATCC43300, read-out: MRS IC50; for MIC: ATCC43300, read-out: MRS MIC; for MRS MIC / MRS IC50: methicillin-resistant S. aureus; for MRS MIC: second value of IC50/MIC; for MRS IC50: first value of IC50/MIC
# Outline: as §1
# [11] = tested on: Pseudomonas aeruginosa ATCC 27853; assay: Antimicrobial assay; format: cell-based; settings: for IC50: ATCC27853, read-out: P. aureginosa IC50; for P. aureginosa IC50: first value of IC50/MIC
# Outline: as §1
# [12] = tested on: Staphylococcus aureus ATCC 29213; assay: Antimicrobial assay; format: cell-based; settings: for IC50 / MIC: Staphylococcus aureus; for IC50: ATCC29213, read-out: S. aureus IC50; for MIC: ATCC29213, read-out: S. aureus MIC; for S. aureus MIC: second value of IC50/MIC; for S. aureus IC50: first value of IC50/MIC
# Outline: as §1
# [13] = tested on: Candida krusei ATCC 6258; assay: Antimicrobial assay; format: cell-based; settings: for C. krusei MIC: second value of IC50/MIC; for C. krusei IC50: first value of IC50/MIC
# [14] = tested on: Candida glabrata ATCC 90030; assay: Antimicrobial assay; format: cell-based; settings: for C. glabrata IC50: first value of IC50/MIC
# [15] = tested on: monkey kidney fibroblasts (VERO); assay: Cytotoxicity assay; format: cell-based; settings: VERO cells; max dose […] for pure compounds
Compound,IC50 [1],IC50 [3],IC90 [3],IC50 [4],IC50 [6],IC50 [7],IC50 ([8]; Escherichia coli),IC50 ([9]; Mycobacterium intracellulare),IC50 [10],IC50 ([11]; Pseudomonas aeruginosa),IC50 [12],MRS MIC [10],S. aureus MIC [12],C. krusei IC50 [13],C. albicans IC50 [1],E. coli IC50 [8],M. intracellulare IC50 [9],C. neoformans IC50 [2],MRS IC50 [10],C. glabrata IC50 [14],further results
"C[C@@H]1[C@H](O)[C@@H](C)/C=C/C=C/C=C/C=C/C=C/C=C/C=C/[C@H](O[C@@H]2O[C@H](C)[C@@H](O)[C@H](N)[C@@H]2O)C[C@@H]2O[C@](O)(C[C@@H](O)C[C@@H](O)[C@H](O)CC[C@@H](O)C[C@@H](O)CC(=O)O[C@H]1C)C[C@H](O)[C@H]2C(=O)O [Amphotericin B, reference compound]",0.43 mg/L,0.13 mg/L,0.3 mg/L,1.29 mg/L,,,,,,,,,,,,,,,,,MIC [2]: 1.25 mg/L
"C[C@@H]1CC[C@H]2[C@@H](C)C(=O)O[C@@H]3O[C@@]4(C)CC[C@@H]1[C@]32OO4 [Artemisinin, reference compound]",,,,,< 0.026 mg/L,< 0.026 mg/L,,,,,,,,,,,,,,,IC50 [5]: < 0.026 mg/L
"CCN(CC)CCCC(C)Nc1ccnc2cc(Cl)ccc12 (stereo not drawn) [Chloroquine, reference compound]",,,,,0.14 mg/L,< 0.026 mg/L,,,,,,,,,,,,,,,
"O=C(O)c1cn(C2CC2)c2cc(N3CCNCC3)c(F)cc2c1=O [Ciprofloxacin, reference compound]",,,,,,,0.004 mg/L,0.3 mg/L,0.08 mg/L,0.06 mg/L,0.1 mg/L,,,,,,,,,,"MIC ([8]; Escherichia coli, ATCC35218, read-out: E. coli MIC): 0.008 mg/L; MIC ([9]; Mycobacterium intracellulare, ATCC23068, read-out: M. intracellulare MIC): 1 mg/L; MIC [10]: 0.25 mg/L; MIC ([11]; Pseudomonas aeruginosa, ATCC27853, read-out: P. aureginosa MIC): 0.25 mg/L; MIC [12]: 0.25 mg/L"
"CC(C)C1=C(O)C(=O)C2=C(CC[C@H]3C(C)(C)CCC[C@]23C)C1=O [Compound 2, royleanone]",> 20 mg/L,,,> 20 mg/L,> 4.76 mg/L,> 4.76 mg/L,> 20 mg/L,> 20 mg/L,> 20 mg/L,> 20 mg/L,> 20 mg/L,,,,,,,,,,IC50 [2]: > 20 mg/L
"CC(C)C1=CC2=CC(=O)[C@H]3C(C)(C)CCC[C@]3(C)C2=C(O)C1=O [Compound 3, taxodione]",12.5 mg/L,0.08 mg/L,0.21 mg/L,8.9 mg/L,1.2 mg/L,1.2 mg/L,> 20 mg/L,11.9 mg/L,1.47 mg/L,> 20 mg/L,1.35 mg/L,2.5 mg/L,2.5 to 5 mg/L,,,,,,,,C. krusei MIC [13]: −; C. albicans MIC ([1]; second value of IC50/MIC): −; M. intracellulare MIC [9]: −; IC50 [5]: 1.2 to 4.8 mg/L; antimalarial activity against Plasmodium falciparum [5]: weak antimalarial activity; IC50 [2]: 0.58 mg/L; MIC [2]: 1.25 mg/L; C. neoformans MIC [2]: 1.25 mg/L; MIC [10]: 2.5 mg/L; MIC [12]: 5 mg/L; A. fumigatus MIC [4]: −
"CC(C)c1cc2c(cc1O)[C@@]1(C)CCCC(C)(C)[C@@H]1CC2 [Compound 6, ferruginol]",> 20 mg/L,4 mg/L,13 mg/L,> 20 mg/L,> 4.76 mg/L,> 4.76 mg/L,> 20 mg/L,14.5 mg/L,0.96 mg/L,> 20 mg/L,1.33 mg/L,2.5 mg/L,2.5 to 5 mg/L,,,,,,,,M. intracellulare MIC [9]: −; IC50 [2]: > 20 mg/L; MIC [10]: 2.5 mg/L; MIC [12]: 2.5 mg/L
"CC(C)c1cc2c(c(O)c1O)[C@@]1(C)CCCC(C)(C)C1=C(O)C2=O [Compound 7, 6-hydroxysalvinolone]",,,,,,,,,,,,2.5 mg/L,5 mg/L,−/− (- =Not Active),−/− (- =Not Active),−/− (=Not Active),−/− (=Not Active),0.96 mg/L,1.56 mg/L,−/− (- =Not Active),antimalarial activity against Plasmodium falciparum [5]: weak antimalarial activity; P. falciparum W2 IC50 [6]: 2.5 mg/L; C. neoformans MIC [2]: 2.5 mg/L; P. falciparum D6 IC50 [7]: 1.8 mg/L; VERO TC50 [15]: 4.5 mg/L; P. aureginosa IC50 [11]: −/− (=Not Active); S. aureus IC50 [12]: 1.75 mg/L; L. donovani IC50 [3]: 3.2 mg/L; L. donovani IC90 [3]: 6.5 mg/L; A. fumigatus IC50 [4]: 11.2 mg/L; A. fumigatus MIC [4]: −
"CC(CO)c1cc2c(c(O)c1O)[C@@]1(C)CCCC(C)(C)C1=C(O)C2=O (stereo partly drawn) [Compound 8, 6,11,12,16-tetrahydroxy-5,8,11,13-abietatetra-en-7-one]",,,,,,,,,,,,20 mg/L,20 mg/L,14.5 mg/L,−/− (- =Not Active),−/− (=Not Active),−/− (=Not Active),5.9 mg/L,8.44 mg/L,14.9 mg/L,C. krusei MIC [13]: 20 mg/L; P. falciparum W2 IC50 [6]: 4.8 mg/L; C. neoformans MIC [2]: 20 mg/L; P. falciparum D6 IC50 [7]: 3.0 mg/L; C. glabrata MIC ([14]; second value of IC50/MIC): 20 mg/L; P. aureginosa IC50 [11]: −/− (=Not Active); S. aureus IC50 [12]: 6.8 mg/L; L. donovani IC50 [3]: 12 mg/L; L. donovani IC90 [3]: 22 mg/L; A. fumigatus IC50 [4]: −/− (- =Not Active)
"CC1=C(C)C2=CC(=O)c3c(O)c4c(c(O)c3[C@@]2(C)CC1)O[C@@H](C)C4 [Compound 9, uncinatone]",,,,,,,,,,,,,,−/− (- =Not Active),−/− (- =Not Active),−/− (=Not Active),−/− (=Not Active),−/− (- =Not Active),−/− (=Not Active),−/− (- =Not Active),antimalarial activity against Plasmodium falciparum [5]: inactive; P. aureginosa IC50 [11]: −/− (=Not Active); S. aureus IC50 [12]: −/− (=Not Active); L. donovani IC50 [3]: 0.2 mg/L; L. donovani IC90 [3]: 0.9 mg/L; A. fumigatus IC50 [4]: −/− (- =Not Active)
"CC(C)c1cc2c(c(O)c1OC1OCC(O)C(O)C1O)C1(C)CCCC(C)(C)C1CC2 (stereo not drawn) [Compound 10, 11-hydroxy-8,11,13-abietatriene-12-O-β-xylopyranoside]",,,,,,,,,,,,,,−/− (- =Not Active),−/− (- =Not Active),−/− (=Not Active),−/− (=Not Active),−/− (- =Not Active),−/− (=Not Active),−/− (- =Not Active),P. aureginosa IC50 [11]: −/− (=Not Active); S. aureus IC50 [12]: −/− (=Not Active); A. fumigatus IC50 [4]: −/− (- =Not Active)
"N=C(N)c1ccc(OCCCCCOc2ccc(C(=N)N)cc2)cc1 [Pentamidine, reference compound]",,1.4 mg/L,6 mg/L,,,,,,,,,,,,,,,,,,
